Measured values: PMC6620733 (Biochemistry, 2019)
Read-outs that look alike come from different tables or passages of the source.

Tests used:
full-length Munc13-1 [1] = target: T1, full-length Munc13-1 (Rattus norvegicus, UniProt Q62768); type: cell-based
Procedure, shortened: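 Living HT22 cells (passages 2–16) are transfected with GFP-tagged full-length Munc13-1 (X-tremeGENE HP), then transferred after 24 h into phenol red-free DMEM with 1% FBS. Test compound at 10, 100 or 1000 nM is added at time zero. Confocal imaging every 30 s (488 nm excitation, 500–530 nm emission). Plasma membrane/cytoplasm mean intensity ratio is normalized to time zero. 5–9 cells per concentration, three independent experiments; saturated cells excluded.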

Munc13-1 C1 domain WT = Munc13-1 C1 domain WT (Rattus norvegicus, UniProt Q62768); test: In vitro [3H]PDBu binding assay, isolated Munc13-1 C1 domain; settings: for Kd: read-out: Kd for PDBu; for affinity better than that of PDBu: isolated C1 domain
Munc13-1 C1 W22A mutant = Munc13-1 C1 W22A mutant (Rattus norvegicus, UniProt Q62768, W588A); test: In vitro [3H]PDBu binding assay, Munc13-1 C1 domain W22A; settings: for decrease in affinity of W588A (W22A) mutant C1 domain versus WT: 100% PS
full-length Munc13-1 [2] = target: T1, full-length Munc13-1; test: In vitro [3H]PDBu binding assay, full-length Munc13-1
Munc13-1 [3] = target: T2, Munc13-1 (Rattus norvegicus, UniProt Q62768); type: cell-based; settings: HT22 cells, 0–2 μM, 5 min, confocal
Procedure, shortened: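 HT22 cells are seeded on coverslips at 6 × 10^4/well and, at 70–80% confluency, transfected with Munc13-1-GFP (Lipofectamine, antibiotic-free DMEM). They are exposed to 0.1–2 μM test compound for 5 min, then fixed in 4% PFA for 10 min and imaged by confocal at 63×. Read-out is the ratio of mean membrane intensity (outer 300 nm) to whole-cell intensity. Statistics use two-way ANOVA with Tukey.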

bMunc13-2 [4] = target: T3, bMunc13-2 (Rattus norvegicus, UniProt Q62769); type: cell-based; settings: HT22 cells, immunoblotting (1 μM) and confocal microscopy (0–2 μM), 5 min
T3 sequence (Q62769 1-1985 isoform Q62769-2): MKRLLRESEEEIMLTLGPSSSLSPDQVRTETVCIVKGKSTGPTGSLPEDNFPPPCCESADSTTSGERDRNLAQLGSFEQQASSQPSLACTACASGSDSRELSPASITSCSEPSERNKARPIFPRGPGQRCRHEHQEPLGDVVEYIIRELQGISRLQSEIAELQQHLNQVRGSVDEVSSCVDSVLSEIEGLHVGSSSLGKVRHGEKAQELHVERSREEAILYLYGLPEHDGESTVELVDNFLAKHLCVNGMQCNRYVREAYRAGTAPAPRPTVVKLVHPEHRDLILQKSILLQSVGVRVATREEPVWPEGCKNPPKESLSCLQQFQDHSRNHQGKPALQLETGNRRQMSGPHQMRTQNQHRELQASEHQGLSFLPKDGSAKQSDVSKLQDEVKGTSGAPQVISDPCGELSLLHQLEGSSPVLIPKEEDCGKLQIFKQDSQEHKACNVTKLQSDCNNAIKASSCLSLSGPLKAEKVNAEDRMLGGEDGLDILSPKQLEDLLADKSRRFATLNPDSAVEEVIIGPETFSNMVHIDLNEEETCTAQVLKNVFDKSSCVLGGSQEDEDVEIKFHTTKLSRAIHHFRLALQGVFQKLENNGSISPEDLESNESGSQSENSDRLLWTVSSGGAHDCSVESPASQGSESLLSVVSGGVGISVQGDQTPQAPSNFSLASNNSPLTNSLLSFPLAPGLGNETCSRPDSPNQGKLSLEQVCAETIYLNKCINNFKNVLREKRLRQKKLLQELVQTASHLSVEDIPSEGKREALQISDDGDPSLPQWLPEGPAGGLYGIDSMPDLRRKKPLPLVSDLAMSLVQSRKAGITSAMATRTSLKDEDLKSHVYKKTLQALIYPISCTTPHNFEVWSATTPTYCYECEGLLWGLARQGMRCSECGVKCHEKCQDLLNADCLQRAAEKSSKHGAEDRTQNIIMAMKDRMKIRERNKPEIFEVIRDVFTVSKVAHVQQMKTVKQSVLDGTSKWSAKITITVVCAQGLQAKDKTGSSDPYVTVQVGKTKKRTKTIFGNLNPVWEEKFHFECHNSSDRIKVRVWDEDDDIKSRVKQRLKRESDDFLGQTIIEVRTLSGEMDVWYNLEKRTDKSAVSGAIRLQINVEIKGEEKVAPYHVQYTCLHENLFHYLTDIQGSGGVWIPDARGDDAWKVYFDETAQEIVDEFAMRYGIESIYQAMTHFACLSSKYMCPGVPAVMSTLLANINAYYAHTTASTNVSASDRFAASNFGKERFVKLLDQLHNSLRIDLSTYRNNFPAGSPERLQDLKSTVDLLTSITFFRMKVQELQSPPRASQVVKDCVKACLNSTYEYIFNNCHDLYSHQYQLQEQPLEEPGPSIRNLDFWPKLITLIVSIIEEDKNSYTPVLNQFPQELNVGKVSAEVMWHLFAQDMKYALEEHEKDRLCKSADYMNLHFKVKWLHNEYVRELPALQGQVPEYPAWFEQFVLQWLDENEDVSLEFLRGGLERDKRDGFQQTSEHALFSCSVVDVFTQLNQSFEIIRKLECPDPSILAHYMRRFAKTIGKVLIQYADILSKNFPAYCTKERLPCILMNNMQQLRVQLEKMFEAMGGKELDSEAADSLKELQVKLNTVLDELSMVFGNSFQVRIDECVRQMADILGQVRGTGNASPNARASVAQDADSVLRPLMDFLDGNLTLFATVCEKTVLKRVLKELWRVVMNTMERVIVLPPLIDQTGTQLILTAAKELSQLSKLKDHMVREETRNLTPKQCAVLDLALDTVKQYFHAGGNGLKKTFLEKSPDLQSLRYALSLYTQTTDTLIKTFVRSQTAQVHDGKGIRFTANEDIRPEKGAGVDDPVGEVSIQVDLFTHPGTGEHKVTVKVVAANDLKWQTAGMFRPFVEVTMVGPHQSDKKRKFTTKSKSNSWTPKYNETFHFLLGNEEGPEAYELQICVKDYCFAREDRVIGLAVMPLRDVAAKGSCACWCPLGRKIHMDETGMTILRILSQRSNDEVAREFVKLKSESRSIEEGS
Procedure, shortened: (§1)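 Transfected HT22 cells (DMEM, 10% FBS, 70–80% confluent, Lipofectamine, antibiotic-free medium) express GFP-Munc13-1 or GFP-bMunc13-2 and are treated with 1 μM test compound. A kit separates the fractions: cytosolic buffer spin at 500g, 5 min; pellet in membrane buffer, 4 °C, 10 min, then 3000g, 5 min. 40 μg protein is run on 4–15% SDS–PAGE (membrane samples unheated). Probes are anti-GFP 1:500, Na,K-ATPase and β-actin 1:2000, with infrared detection.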

Munc13-1^H567K = Munc13-1^H567K (Rattus norvegicus, UniProt Q62768, H567K); type: cell-based; settings: HT22 cells, 0–2 μM, 5 min
Procedure, shortened: (§2)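 Fixed-cell confocal: HT22 cells in DMEM with 10% FBS and 2 mM glutamine are seeded on coverslips 24 h before transfection. At 70–80% confluence they are transfected (Lipofectamine 3000) with GFP-tagged mutant Munc13-1 plasmid in antibiotic-free medium. Treatment with test compound or PMA at 0.1–2 μM, then fixation in 4% PFA for 10 min and imaging at 63×. Ratio of mean membrane (outer 300 nm) to whole-cell GFP intensity.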

Munc13-1 [5] = target: T2, Munc13-1; test: Cell fractionation and Western blot of HT22 cells expressing GFP-tagged Munc13-1; type: cell-based; settings: 1 μM, 5 min, cell fractionation and immunoblot
Procedure, shortened: as §1

Munc13-1 C1 domain = Munc13-1 C1 domain (Rattus norvegicus, UniProt Q62768); type: cell-based; settings: living HT22 cells, 1 μM
Procedure, shortened: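 Live-cell imaging, C1 domain: HT22 cells (passages 2–16; high-glucose DMEM, 10% FBS, 2 mM L-glutamine) are transfected with GFP-tagged Munc13-1 C1 domain (X-tremeGENE HP). After 24 h they are moved to phenol red-free DMEM with 1% FBS. Test compound 1 μM is added at time zero, with confocal images every 30 s (488 nm excitation, 500–530 nm emission). Cytoplasm/nucleus intensity ratio is normalized to time zero. 11–16 cells per treatment, three independent experiments; saturated cells excluded.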

ubMunc13-2 = ubMunc13-2 (Rattus norvegicus, UniProt Q62769); test: Translocation of GFP-tagged ubMunc13-2 in living HT22 cells; type: cell-based; settings: living HT22 cells, 10, 100, 1000 nM, 0–15 min
Procedure, shortened: (§3)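 GFP-tagged bMunc13-2 or ubMunc13-2 is expressed in living HT22 cells (passages 2–16, X-tremeGENE HP transfection). Imaging is in phenol red-free DMEM with 1% FBS, 24 h post-transfection. Test compound at 10, 100 or 1000 nM is added at time zero, with confocal frames every 30 s (488/500–530 nm). Plasma membrane/cytoplasm ratio is normalized to time zero. bMunc13-2: 3–6 cells per concentration; ubMunc13-2: 5–9 cells; three independent experiments.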

Munc13-1^W588A = Munc13-1^W588A (Rattus norvegicus, UniProt Q62768, W588A); type: cell-based; settings: HT22 cells, 1 μM, 5 min
Procedure, shortened: as §2

PKCδ = PKCδ (Homo sapiens, UniProt Q05655); test: Translocation of GFP-tagged PKCδ in living HT22 cells; type: cell-based
Chain of PKCδ (Q05655 whole entry): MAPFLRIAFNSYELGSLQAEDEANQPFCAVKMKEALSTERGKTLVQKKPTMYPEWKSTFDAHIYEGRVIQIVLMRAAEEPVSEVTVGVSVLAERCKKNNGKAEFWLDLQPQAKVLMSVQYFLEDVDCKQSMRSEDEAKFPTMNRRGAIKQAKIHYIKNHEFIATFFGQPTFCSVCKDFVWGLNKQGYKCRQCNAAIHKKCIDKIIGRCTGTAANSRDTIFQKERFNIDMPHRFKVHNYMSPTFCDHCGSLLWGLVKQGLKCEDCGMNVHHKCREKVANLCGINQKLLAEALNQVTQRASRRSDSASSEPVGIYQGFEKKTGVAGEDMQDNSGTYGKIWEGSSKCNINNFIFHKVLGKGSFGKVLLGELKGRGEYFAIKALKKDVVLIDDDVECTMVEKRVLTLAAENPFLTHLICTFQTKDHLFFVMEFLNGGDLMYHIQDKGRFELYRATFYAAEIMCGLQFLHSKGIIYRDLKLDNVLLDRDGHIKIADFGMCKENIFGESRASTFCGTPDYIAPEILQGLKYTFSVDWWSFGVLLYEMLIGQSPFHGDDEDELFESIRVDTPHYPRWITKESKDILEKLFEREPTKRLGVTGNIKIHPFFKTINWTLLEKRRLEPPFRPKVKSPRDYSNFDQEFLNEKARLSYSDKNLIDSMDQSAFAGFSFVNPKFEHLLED
Procedure, shortened: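 For PKCδ, living HT22 cells (passages 2–16) transiently express GFP-tagged PKCδ (X-tremeGENE HP). After 24 h, medium is changed to phenol red-free DMEM with 1% FBS. Test compound at 10, 100 or 1000 nM is added at time zero, with confocal imaging every 30 s (488 nm excitation, 500–530 nm emission). Nuclear membrane/cytoplasm intensity ratio is normalized to time zero. 4–7 cells per concentration, three independent experiments.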

[6] = tested on: endogenous Munc13-1 in primary hippocampal neurons; test: Expression of endogenous Munc13-1 in primary hippocampal neurons; type: cell-based; settings: mouse primary hippocampal neurons, 0.1 or 0.5 μM, 24 h
Procedure, shortened: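 Hippocampi come from E18 mouse pups and are dissociated with trypsin/EDTA (20 min, 37 °C). Cells are plated at 8 × 10^4/well on poly-D-lysine coverslips in B-27 medium, and 7–8-day cultures are treated with 0.1 or 0.5 μM for 24 h. Cells are fixed in 4% PFA for 15 min and stained overnight at 4 °C with anti-Munc13-1 1:500, Tuj1 1:1000 and DAPI. Cytosolic Munc13-1 is measured by confocal in 3 wells × 3 cells per group.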

[7] = tested on: endogenous Munc13-1 in HT22 cells; test: Expression of endogenous Munc13-1 in differentiated HT22 cells; type: cell-based, mouse; settings: 24 h
Procedure, shortened: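 Endogenous protein by Western blot: HT22 cells are differentiated in NeuroBasal medium with […], cAMP, L-glutamine and antibiotics. At 48–72 h after day 0, test compound is added at 0.1 or 0.5 μM for 24 h. Lysis in modified RIPA with protease/phosphatase inhibitors, sonication, 14000g 30 min at 4 °C. 7.5–10% SDS–PAGE, nitrocellulose, 2.5% BSA block. Anti-Munc13-1 1:500 and β-actin 1:5000, HRP secondary, ECL. Densitometric Munc13-1:β-actin ratio.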

bMunc13-2 [8] = target: T3, bMunc13-2; test: Translocation of GFP-tagged bMunc13-2 in living HT22 cells; type: cell-based; settings: living HT22 cells, 10, 100, 1000 nM, 0–15 min
Procedure, shortened: as §3

[9] = read-out: Kd for PDBu, 100:0 PS/PC

SMILES: CCCC(=O)O[C@@H]1[C@@H](C)[C@@]2(O)[C@@H](C=C(CO)C[C@]3(O)C(=O)C(C)=C[C@@H]23)[C@@H]2C(C)(C)[C@]12OC(=O)CCC [PDBu, Phorbol 12,13-dibutyrate]
- effectiveness for inducing translocation relative to bryostatin 1 (full-length Munc13-1 [1]; living HT22 cells, 1 μM): modestly less effective than was bryostatin 1
- Kd (Munc13-1 C1 domain WT; 5:95 PS/PC): 82 ± 15 nM
- Kd (Munc13-1 C1 domain WT; 20:80 PS/PC): 69.5 ± 4.8 nM
- Kd (Munc13-1 C1 domain WT; 100:0 PS/PC): 124 ± 13 nM
- Ki (Munc13-1 C1 domain WT; read-out: Ki for PDBu, PS/PC (20:80, w:w), assayed in parallel): 69.5 ± 4.8 nM
- Ki (Munc13-1 C1 domain WT; read-out: Ki for PDBu, PS/PC (100:0)): 124 ± 13 nM
- decrease in affinity of W588A (W22A) mutant C1 domain versus WT (Munc13-1 C1 W22A mutant): 6.5 fold
- Kd (Munc13-1 C1 W22A mutant; [9]): 809 ± 8.1 nM
- Kd (full-length Munc13-1 [2]; [9]): 7.09 ± 0.53 nM
- Ki (full-length Munc13-1 [2]; read-out: Ki for PDBu, 100% PS, measured in parallel with bryostatin 1): 7.1 ± 0.5 nM

SMILES: CCCCCCCCCCCCCC(=O)O[C@@H]1[C@@H](C)[C@@]2(O)[C@@H](C=C(CO)C[C@]3(O)C(=O)C(C)=C[C@@H]23)[C@@H]2C(C)(C)[C@]12OC(C)=O [PMA, phorbol 12-myristate 13-acetate]
- translocation of Munc13-1 to the plasma membrane (Munc13-1 [3]): induced translocation of Munc13-1 to the plasma membrane
- translocation of GFP-tagged bMunc13-2 (bMunc13-2 [4]): translocation similar to that of GFP-tagged Munc13-1
- translocation (localization change) of Munc13-1 H567K (Munc13-1^H567K): no significant changes in localization
- transfer of Munc13-1 to membrane fraction (Munc13-1 [5]): caused Munc13-1 to transfer to the membrane fraction

SMILES: CCC/C=C/C=C/C(=O)O[C@H]1/C(=C/C(=O)OC)C[C@H]2C[C@H]([C@@H](C)O)OC(=O)C[C@H](O)C[C@@H]3C[C@H](OC(C)=O)C(C)(C)[C@](O)(C[C@@H]4C/C(=C/C(=O)OC)C[C@H](/C=C/C(C)(C)[C@]1(O)O2)O4)O3 [bryostatin 1]
- translocation of Munc13-1 to the plasma membrane (Munc13-1 [3]): induced translocation of Munc13-1 to the plasma membrane
- translocation of GFP-C1 domain (Munc13-1 C1 domain): translocated within 5–20 min from the nucleus to internal membranes but not to the plasma membrane
- stimulation of translocation at 100 nM as fraction of that caused by 1000 nM (full-length Munc13-1 [1]; Munc13-1, 15 min value): 30%
- translocation of full-length Munc13-1 (full-length Munc13-1 [1]; living HT22 cells, 1 μM): translocated to the plasma membrane
- Ki (Munc13-1 C1 domain WT; Ki for bryostatin 1, 5:95 PS/PC, 100 μg/mL lipid, 0.1 mM Ca2+, 100 nM [3H]PDBu): 22.8 ± 1.8 nM
- Ki (Munc13-1 C1 domain WT; Ki for bryostatin 1, 20:80 PS/PC, 100 μg/mL lipid, 0.1 mM Ca2+, 100 nM [3H]PDBu): 22.7 nM
- Ki (Munc13-1 C1 domain WT; Ki for bryostatin 1, 100:0 PS/PC, 100 μg/mL lipid, 0.1 mM Ca2+, 100 nM [3H]PDBu): 8.07 ± 0.9 nM
- affinity better than that of PDBu (Munc13-1 C1 domain WT; 100% PS): 15 fold
- affinity better than that of PDBu (Munc13-1 C1 domain WT; lower PS concentrations): 3 fold
- Ki (Munc13-1 C1 W22A mutant): 54 ± 12 nM
- decrease in affinity of W588A (W22A) mutant C1 domain versus WT (Munc13-1 C1 W22A mutant): 6.6 fold
- translocation of ubMunc13-2 (ubMunc13-2): clear translocation
- translocation of full-length Munc13-1 W588A (Munc13-1^W588A): translocation was lost
- Ki (full-length Munc13-1 [2]): 0.45 ± 0.04 nM
- affinity better than that of PDBu (full-length Munc13-1 [2]; full-length Munc13-1, 100% PS): approximately 15 fold
- stimulation of translocation at 100 nM as fraction of that caused by 1000 nM (PKCδ; PKCδ, 15 min value): 63%
- translocation of PKCδ (PKCδ; living HT22 cells, 10, 100, 1000 nM, 0–15 min): induces translocation of PKCδ to the nuclear membrane and to internal membranes, rather than to the plasma membrane
- expression of endogenous Munc13-1 in cytosol [6]: significantly increased the level of expression of Munc13-1
- translocation of GFP-tagged bMunc13-2 (bMunc13-2 [4]): translocation similar to that of GFP-tagged Munc13-1
- level of endogenous Munc13-1 staining ([7]; 0.1 and 0.5 μM, immunostaining): increased with both doses
- endogenous Munc13-1 levels by Western blot ([7]; 0.1 or 0.5 μM): increased
- translocation (localization change) of Munc13-1 H567K (Munc13-1^H567K): no significant changes in localization
- translocation of bMunc13-2 (bMunc13-2 [8]): clear translocation
- transfer of Munc13-1 to membrane fraction (Munc13-1 [5]): caused Munc13-1 to transfer to the membrane fraction
